In brackets after ≈: the same amount, converted by molar mass.
Legend:
[1] = test system: Mycobacterium tuberculosis; experiment: Antitubercular activity against Mycobacterium tuberculosis H37Ra after 5 days by luminescence assay; assay type: functional; settings: 120 h
Procedure, shortened: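 Compounds were 10-point two-fold dilutions in 7H9-Tw-OADC, top 100 µg/mL, final DMSO 2%. Controls were INH 1 µg/mL (zero growth) and DMSO (maximum growth). RLU was read daily in triplicate over days 0–5. Percent growth was fitted to a Gompertz model, and MIC was taken where the inflection point meets the lower asymptote.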

[2] = test system: Mycobacterium tuberculosis; experiment: Antimycobacterial activity against Mycobacterium tuberculosis H37Rv after 7 days by microplate alamar blue assay; assay type: functional; settings: 168 h
Procedure, shortened: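 Each well held a 1/100 culture dilution plus 10-point two-fold DMSO dilutions (top 100 µg/mL, final DMSO 2%). INH and RIF were the positive controls. After 7 days at 37 °C, Tween 80 and alamarBlue were added for 16–24 h. MIC was the lowest concentration preventing the blue-to-pink change.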

Staphylococcus aureus = experiment: Toxicity in Staphylococcus aureus after 18 to 24 hrs by two-fold serial dilution method; assay type: organism-based
Escherichia coli = experiment: Toxicity in Escherichia coli after 18 to 24 hrs by two-fold serial dilution method; assay type: organism-based
Enterococcus faecalis = experiment: Toxicity in Enterococcus faecalis after 18 to 24 hrs by two-fold serial dilution method; assay type: organism-based
HepG2 = experiment: Cytotoxicity against human HepG2 cells after 72 hrs by MTT assay; assay type: cell-based; settings: HepG2, 72 h
RAW264.7 = experiment: Cytotoxicity against mouse RAW264.7 cells after 72 hrs by MTT assay; assay type: cell-based; settings: RAW264.7, 72 h
[3] = Selectivity index, ratio of IC50 for human HepG2 cells to MIC for Mycobacterium tuberculosis H37Ra; assay type: toxicity; settings: read-out: Selectivity Index
[4] = Selectivity index, ratio of IC50 for mouse RAW264.7 cells to MIC for Mycobacterium tuberculosis H37Ra; assay type: toxicity; settings: read-out: Selectivity Index

Row | SMILES | MIC [1] [µg/mL] | other results
1 | CC(C)(C)C1CCC(C(=O)Nc2cc(O)cc(Cc3ccccc3)c2)CC1 (stereo unspecified) | > 50 | 
2 | O=C(Nc1cc(O)cc(Cc2ccccc2)c1)c1cc(C(F)(F)F)cc(C(F)(F)F)c1 | > 25 | 
3 | O=C(Nc1cc(O)cc(Cc2ccccc2)c1)c1ccc(F)c(Cl)c1 | 5 (≈ 14.1 µM) | 
4 | CC(C)(C)C(=O)Nc1cc(O)cc(Cc2ccccc2)c1 | 2.5 (≈ 8.82 µM) | 
5 | O=C(Nc1cc(O)cc(Cc2ccccc2)c1)C1CC1 | 5 (≈ 18.7 µM) | 
6 | CC(C)(C)c1ccc(C(=O)Nc2cc(O)cc(Cc3ccccc3)c2)cc1 | 2.5 (≈ 6.95 µM) | 
7 | COc1cc(Cc2ccccc2)cc(NC(=O)c2ccccc2)c1 | > 50 | 
8 | O=C(Nc1cc(O)cc(Cc2ccccc2)c1)C12CC3CC(CC(C3)C1)C2 | > 50 | 
9 | O=C(Nc1cccc(O)c1)c1ccccc1 | > 50 | 
10 | O=C(Nc1cc(O)cc(Cc2ccccc2)c1)C1CCOCC1 | 6.25 (≈ 20.1 µM) | 
11 | O=C(Nc1cc(O)cc(Cc2ccccc2)c1)C(F)(F)F | > 50 | 
12 | CCCCCc1cc(O)cc(NC(=O)C2CCCCC2)c1 | > 50 | 
13 | O=C(Nc1cc(O)cc(Cc2ccccc2)c1)N1CCOCC1 | 12.5 (≈ 40 µM) | 
14 | O=C(O)c1cc(Cc2ccccc2)cc(NC(=O)c2ccccc2)c1 | > 50 | 
15 | Cc1ccc(C)c(Cc2cc(O)cc(NC(=O)C3CCCCC3)c2)c1 | > 50 | 
16 | CO[C@H]1/C=C/O[C@@]2(C)Oc3c(C)c(O)c4c(O)c(c(/C=N/N5CCN(C)CC5)c(O)c4c3C2=O)NC(=O)/C(C)=C\C=C\[C@H](C)[C@H](O)[C@@H](C)[C@@H](O)[C@@H](C)[C@H](OC(C)=O)[C@@H]1C [RIFAMPIN] |  | MIC [2]: 0.003 µg/mL (≈ 0.00365 µM)
17 | CC1(C)S[C@@H]2[C@H](NC(=O)[C@H](N)c3ccc(O)cc3)C(=O)N2[C@H]1C(=O)O [AMOXICILLIN] |  | MIC (Staphylococcus aureus): 0.78 µg/mL (≈ 2.13 µM)
18 | Oc1cccc(Cc2ccccc2)c1 | > 50 | 
19 | CC(C)C(=O)Nc1cc(O)cc(Cc2ccccc2)c1 | 5 (≈ 18.6 µM) | 
20 | O=C(Nc1cc(O)cc(Cc2ccccc2)c1)C1CCCCC1 | 0.625 (≈ 2.02 µM) | MIC [2]: 0.39 µg/mL (≈ 1.26 µM); MIC (Staphylococcus aureus): > 50 µg/mL; MIC (Escherichia coli): > 50 µg/mL; MIC (Enterococcus faecalis): > 50 µg/mL; IC50 (HepG2): > 161 µM; IC50 (RAW264.7): > 323 µM; selectivity ratio [3]: > 80; selectivity ratio [4]: > 160
21 | CC(C)CCc1cc(O)cc(NC(=O)C2CCCCC2)c1 | > 50 | 
22 | O=C(Nc1cc(O)cc(Cc2ccccc2)c1)C1CCCC1 | 2.5 (≈ 8.46 µM) | 

Row | SMILES | MIC [1] [µg/mL] | other results
23 | O=C(Nc1cc(O)cc(Cc2ccccc2)c1)c1cccc(Cl)c1 | 2.5 (≈ 7.4 µM) | 
24 | Nc1cc(Cc2ccccc2)cc(NC(=O)c2ccccc2)c1 | 10 (≈ 33.1 µM) | 
25 | O=C(Nc1cc(O)cc(Cc2ccccc2)c1)c1ccc(C(F)(F)F)cc1 | 5 (≈ 13.5 µM) | 
26 | NNC(=O)c1ccncc1 [ISONIAZID] | 0.1 (≈ 0.729 µM) | MIC [2]: 0.41 µg/mL (≈ 2.99 µM)
27 | O=C(Nc1cc(O)cc(Cc2ccccc2)c1)c1cccnc1Cl | 5 (≈ 14.8 µM) | 
28 | O=C(Nc1cc(O)cc(Cc2ccccc2)c1)c1ccc(Cl)cc1Cl | 5 (≈ 13.4 µM) | 
29 | O=C(Nc1cc(O)cc(C(O)c2ccccc2)c1)c1ccccc1 (stereo unspecified) | > 50 | 
30 | CCCc1cc(O)cc(NC(=O)C2CCCCC2)c1 | > 50 | 
31 | O=C(Nc1cc(O)cc(Cc2ccccc2)c1)c1ccc(C2CCCCC2)cc1 | > 50 | 
32 | CC1COc2c(N3CCN(C)CC3)c(F)cc3c(=O)c(C(=O)O)cn1c23 (stereo unspecified) [OFLOXACIN] |  | MIC (Staphylococcus aureus): 0.31 µg/mL (≈ 0.858 µM); MIC (Escherichia coli): 1.25 µg/mL (≈ 3.46 µM)
33 | O=C(Nc1cc(O)cc(Cc2ccccc2)c1)c1ccc(Cl)cc1 | 2.5 (≈ 7.4 µM) | 
34 | CC(=O)Nc1cc(O)cc(Cc2ccccc2)c1 | > 100 | 
35 | Cc1ccc(C(=O)Nc2cc(O)cc(Cc3ccccc3)c2)cc1 | 1.25 (≈ 3.94 µM) | 
36 | Cc1nnsc1C(=O)Nc1cc(O)cc(Cc2ccccc2)c1 | 10 (≈ 30.7 µM) | 
37 | O=C(Nc1cc(O)cc(Cc2ccccc2)c1)c1ccco1 | 10 (≈ 34.1 µM) | 
38 | CCC1CCC(C(=O)Nc2cc(O)cc(Cc3ccccc3)c2)CC1 (stereo unspecified) | 2.5 (≈ 7.41 µM) | 
39 | O=C(Nc1cc(O)cc(Cc2ccccc2)c1)c1cccs1 | 2.5 (≈ 8.08 µM) | 
40 | O=C(Nc1cc(O)cc(Cc2ccccc2)c1)c1ccc([N+](=O)[O-])cc1 | > 50 | 
41 | O=C(Nc1cc(O)cc(Cc2ccccc2)c1)c1ccccc1Cl | 2.5 (≈ 7.4 µM) | 
42 | O=C(Nc1cc(O)cc(Cc2ccccc2)c1)c1ccc(OC(F)(F)F)cc1 | 10 (≈ 25.8 µM) | 
43 | O=C(Nc1cc(O)cc(Cc2ccccc2)c1)c1ccccc1 | 5 (≈ 16.5 µM) | MIC [2]: 0.39 µg/mL (≈ 1.29 µM); MIC (Staphylococcus aureus): > 50 µg/mL; MIC (Escherichia coli): > 50 µg/mL; MIC (Enterococcus faecalis): > 50 µg/mL; IC50 (HepG2): > 330 µM; IC50 (RAW264.7): > 330 µM; selectivity ratio [3]: > 20; selectivity ratio [4]: > 20

Source: ChEMBL document CHEMBL4257537, “Design, synthesis, and biological evaluation of m-amidophenol derivatives as a new class of antitubercular agents” (Medchemcomm, 2018)
